For series [1], the species on record is Homo sapiens. Put plainly: Selectivity ratio of IC50 for His-tagged recombinant human full length PI3K p110alpha/p85alpha to IC50 for His-tagged recombinant human PI3K p110delta/p85alpha.
Series [2] deals with Phosphatidylinositol 4,5-bisphosphate 3-kinase catalytic subunit beta isoform (Homo sapiens, UniProt P42338). The series can be described thus: Inhibition of His6-tagged recombinant full length human N-terminal PI3Kbeta expressed in baculovirus infected Sf21 cells using lipid substrate incubated for 2 hrs by ADP-Glo assay.
Series [3] is described as follows: AUC (0 to t) in Sprague-Dawley rat at 2 mg/kg, iv by LC/MS/MS analysis. It is filed as ADME, organism-based. The note with it: in vivo. An outline of the steps:
(§1)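 Male SD rats, three per group, dosed iv at 2 mg/kg or orally at 10 mg/kg. iv dose was a 0.4 mg/mL solution in 5% DMSO/10% Solutol/10% EtOH/75% saline. Oral dose was a 1 mg/mL suspension in 2% DMSO/98% MC (0.5%). Terminal orbital blood was taken into EDTA-2K under isoflurane at set time points. Plasma levels were measured by LC/MS/MS.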

The nature of series [4]: Cmax in Sprague-Dawley rat at 10 mg/kg, po by LC/MS/MS analysis. It is filed as ADME, organism-based. Also noted: dose 10 mg/kg, route oral. The following applies: in vivo. The method, boiled down:
as §1

Series [5] can be described thus: Oral bioavailability in Sprague-Dawley rat at 10 mg/kg by LC/MS/MS analysis. It is filed as ADME, organism-based. The following applies: in vivo. An outline of the steps:
as §1

Series [6] in a line: AUC (0 to t) in Sprague-Dawley rat at 10 mg/kg, po by LC/MS/MS analysis. In kind it is ADME, organism-based. The following applies: in vivo. The method, boiled down:
as §1

Series [7] deals with PI3-kinase p110-delta/p85-alpha (Homo sapiens, UniProt O00329). The series can be described thus: Inhibition of His-tagged recombinant human PI3K p110delta/p85alpha using lipid substrate incubated for 2 hrs by ADP-Glo assay. In kind it is protein-complex assay. On the technique in general: ADP-Glo turns the ADP formed in a reaction into a luminescent signal.
Series [8] deals with Phosphatidylinositol 4,5-bisphosphate 3-kinase catalytic subunit gamma isoform (Homo sapiens, UniProt P48736). The series can be described thus: Inhibition of His-tagged recombinant human full length PI3K p110gamma expressed in baculovirus expression system using lipid substrate incubated for 2 hrs by ADP-Glo assay.
Series [9] is described as follows: Volume of distribution at steady state in Sprague-Dawley rat at 2 mg/kg, iv by LC/MS/MS analysis. It is filed as ADME, organism-based. The following applies: in vivo, read-out: Vdss. The method, boiled down: as §1
Series [10] in a line: Clearance in Sprague-Dawley rat at 2 mg/kg, iv by LC/MS/MS analysis. In kind it is ADME, organism-based. The following applies: in vivo.
The target in series [11] is PI3-kinase p110-alpha/p85-alpha (Homo sapiens, UniProt P42336). The series can be described thus: Inhibition of His-tagged recombinant human full length PI3K p110alpha/p85alpha expressed in baculovirus expression system using lipid substrate incubated for 60 mins by kinase-Glo reagent based luminescence assay. On the technique in general: In Kinase-Glo more light means more ATP remaining.

Another series concerns SU-DHL-6. The series can be described thus: Growth inhibition of human SU-DHL6 cells incubated for 72 hrs by CellTiter-Glo assay. It is filed as functional. The following applies: SU-DHL-6, 72 h. The method, boiled down: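 SU-DHL-6 cells were seeded at 1 × 10^4 per well and exposed to compound or medium alone for 72 h. Viability was measured by CellTiter-Glo luminescence, and GI50 was derived by curve fitting.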

The nature of series [12]: Half life in Sprague-Dawley rat at 2 mg/kg, iv by LC/MS/MS analysis. In kind it is ADME, organism-based. The note with it: in vivo. An outline of the steps:
as §1

The nature of series [13]: Half life in Sprague-Dawley rat at 10 mg/kg, po by LC/MS/MS analysis. In kind it is ADME, organism-based. The following applies: in vivo. The method, boiled down: as §1
For series [14], the species on record is Homo sapiens. The series can be described thus: Selectivity ratio of IC50 for His6-tagged recombinant full length human N-terminal PI3Kbeta to IC50 for His-tagged recombinant human PI3K p110delta/p85alpha.
The species named for series [15] is Homo sapiens. The series can be described thus: Selectivity ratio of IC50 for His-tagged recombinant human full length PI3K p110gamma to IC50 for His-tagged recombinant human PI3K p110delta/p85alpha.

Here are results for 30 compounds from ChEMBL document CHEMBL4385593, “Design, synthesis and biological evaluation of novel benzothiadiazine derivatives as potent PI3Kδ-selective inhibitors for treating B-cell-mediated malignancies” (Eur J Med Chem, 2019).

Chain of Phosphatidylinositol 4,5-bisphosphate 3-kinase catalytic subunit gamma isoform (P48736 whole entry, canonical isoform): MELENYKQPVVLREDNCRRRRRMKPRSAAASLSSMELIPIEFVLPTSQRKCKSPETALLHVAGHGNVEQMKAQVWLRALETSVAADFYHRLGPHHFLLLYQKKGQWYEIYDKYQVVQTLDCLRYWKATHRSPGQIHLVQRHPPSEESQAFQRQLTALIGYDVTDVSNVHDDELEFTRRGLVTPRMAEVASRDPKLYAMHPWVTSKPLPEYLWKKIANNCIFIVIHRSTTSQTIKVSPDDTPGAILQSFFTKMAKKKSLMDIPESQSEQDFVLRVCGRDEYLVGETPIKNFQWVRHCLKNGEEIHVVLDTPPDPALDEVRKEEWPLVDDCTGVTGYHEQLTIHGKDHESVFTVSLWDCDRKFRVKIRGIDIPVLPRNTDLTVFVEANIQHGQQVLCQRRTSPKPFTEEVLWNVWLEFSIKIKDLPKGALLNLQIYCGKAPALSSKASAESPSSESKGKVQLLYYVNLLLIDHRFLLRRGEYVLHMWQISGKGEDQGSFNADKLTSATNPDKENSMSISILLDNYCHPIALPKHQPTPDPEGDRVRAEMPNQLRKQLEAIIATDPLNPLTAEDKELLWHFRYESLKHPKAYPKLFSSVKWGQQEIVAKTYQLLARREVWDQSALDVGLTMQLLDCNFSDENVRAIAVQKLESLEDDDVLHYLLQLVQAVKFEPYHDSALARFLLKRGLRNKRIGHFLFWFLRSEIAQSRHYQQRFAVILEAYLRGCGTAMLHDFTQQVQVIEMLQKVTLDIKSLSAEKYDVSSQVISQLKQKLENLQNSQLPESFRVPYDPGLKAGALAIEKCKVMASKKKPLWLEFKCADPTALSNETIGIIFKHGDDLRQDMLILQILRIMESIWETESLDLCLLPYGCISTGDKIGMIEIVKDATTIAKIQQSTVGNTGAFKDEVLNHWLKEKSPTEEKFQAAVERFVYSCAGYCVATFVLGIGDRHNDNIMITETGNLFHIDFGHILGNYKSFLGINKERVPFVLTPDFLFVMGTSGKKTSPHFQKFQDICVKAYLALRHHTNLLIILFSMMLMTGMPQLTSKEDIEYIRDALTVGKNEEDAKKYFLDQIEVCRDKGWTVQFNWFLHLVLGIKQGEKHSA
Chain of PI3-kinase p110-delta/p85-alpha (P27986 whole entry, canonical isoform): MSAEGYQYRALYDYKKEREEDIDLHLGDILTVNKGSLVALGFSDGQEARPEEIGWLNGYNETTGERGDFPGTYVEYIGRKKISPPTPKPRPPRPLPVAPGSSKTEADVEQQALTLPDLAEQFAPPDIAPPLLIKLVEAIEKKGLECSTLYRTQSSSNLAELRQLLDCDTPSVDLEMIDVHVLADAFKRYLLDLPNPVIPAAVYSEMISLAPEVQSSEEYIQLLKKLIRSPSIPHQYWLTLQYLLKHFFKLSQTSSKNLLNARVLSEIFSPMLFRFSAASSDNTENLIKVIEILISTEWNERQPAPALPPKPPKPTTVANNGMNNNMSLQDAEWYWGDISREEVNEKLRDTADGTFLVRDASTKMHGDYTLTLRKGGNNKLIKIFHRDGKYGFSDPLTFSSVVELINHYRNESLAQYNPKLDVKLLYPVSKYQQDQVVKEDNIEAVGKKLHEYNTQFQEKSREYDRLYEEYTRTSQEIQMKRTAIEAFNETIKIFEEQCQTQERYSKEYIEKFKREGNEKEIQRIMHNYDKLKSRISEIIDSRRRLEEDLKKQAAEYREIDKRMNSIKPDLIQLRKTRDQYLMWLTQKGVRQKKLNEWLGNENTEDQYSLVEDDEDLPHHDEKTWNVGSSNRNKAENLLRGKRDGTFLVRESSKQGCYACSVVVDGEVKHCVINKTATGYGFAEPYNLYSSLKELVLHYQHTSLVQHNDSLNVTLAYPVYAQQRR
Chain of PI3-kinase p110-delta/p85-alpha (O00329 whole entry, canonical isoform): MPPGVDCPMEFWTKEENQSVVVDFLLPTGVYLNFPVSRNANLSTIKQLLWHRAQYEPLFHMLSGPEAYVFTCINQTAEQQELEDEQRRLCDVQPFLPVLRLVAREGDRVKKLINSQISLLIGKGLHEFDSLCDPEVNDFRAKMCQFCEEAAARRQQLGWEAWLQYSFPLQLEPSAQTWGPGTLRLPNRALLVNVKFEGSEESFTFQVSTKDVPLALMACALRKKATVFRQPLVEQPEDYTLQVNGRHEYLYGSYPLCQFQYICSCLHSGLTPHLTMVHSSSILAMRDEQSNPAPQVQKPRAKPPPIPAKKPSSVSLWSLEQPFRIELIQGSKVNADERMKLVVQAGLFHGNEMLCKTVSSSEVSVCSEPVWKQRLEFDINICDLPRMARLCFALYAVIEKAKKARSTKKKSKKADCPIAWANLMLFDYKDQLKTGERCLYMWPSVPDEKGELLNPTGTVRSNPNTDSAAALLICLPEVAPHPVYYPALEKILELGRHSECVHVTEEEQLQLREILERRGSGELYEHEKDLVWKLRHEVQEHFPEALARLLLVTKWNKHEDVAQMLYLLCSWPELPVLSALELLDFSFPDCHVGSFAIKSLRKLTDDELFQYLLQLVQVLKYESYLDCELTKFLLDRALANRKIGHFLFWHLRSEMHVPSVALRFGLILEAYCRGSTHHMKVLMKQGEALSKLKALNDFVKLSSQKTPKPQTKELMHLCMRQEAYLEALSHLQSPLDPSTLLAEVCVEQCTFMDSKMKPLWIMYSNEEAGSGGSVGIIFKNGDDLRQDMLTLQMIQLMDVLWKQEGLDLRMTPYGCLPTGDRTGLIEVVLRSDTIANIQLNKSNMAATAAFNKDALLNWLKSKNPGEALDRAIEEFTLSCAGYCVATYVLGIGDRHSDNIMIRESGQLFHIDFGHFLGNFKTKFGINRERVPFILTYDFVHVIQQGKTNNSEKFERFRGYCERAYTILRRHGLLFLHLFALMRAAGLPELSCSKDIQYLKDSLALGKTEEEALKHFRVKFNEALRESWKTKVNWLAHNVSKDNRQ
Chain of PI3-kinase p110-alpha/p85-alpha (P27986 whole entry): as the sequence (P27986 whole entry, canonical isoform) above
Chain of PI3-kinase p110-alpha/p85-alpha (P42336 whole entry): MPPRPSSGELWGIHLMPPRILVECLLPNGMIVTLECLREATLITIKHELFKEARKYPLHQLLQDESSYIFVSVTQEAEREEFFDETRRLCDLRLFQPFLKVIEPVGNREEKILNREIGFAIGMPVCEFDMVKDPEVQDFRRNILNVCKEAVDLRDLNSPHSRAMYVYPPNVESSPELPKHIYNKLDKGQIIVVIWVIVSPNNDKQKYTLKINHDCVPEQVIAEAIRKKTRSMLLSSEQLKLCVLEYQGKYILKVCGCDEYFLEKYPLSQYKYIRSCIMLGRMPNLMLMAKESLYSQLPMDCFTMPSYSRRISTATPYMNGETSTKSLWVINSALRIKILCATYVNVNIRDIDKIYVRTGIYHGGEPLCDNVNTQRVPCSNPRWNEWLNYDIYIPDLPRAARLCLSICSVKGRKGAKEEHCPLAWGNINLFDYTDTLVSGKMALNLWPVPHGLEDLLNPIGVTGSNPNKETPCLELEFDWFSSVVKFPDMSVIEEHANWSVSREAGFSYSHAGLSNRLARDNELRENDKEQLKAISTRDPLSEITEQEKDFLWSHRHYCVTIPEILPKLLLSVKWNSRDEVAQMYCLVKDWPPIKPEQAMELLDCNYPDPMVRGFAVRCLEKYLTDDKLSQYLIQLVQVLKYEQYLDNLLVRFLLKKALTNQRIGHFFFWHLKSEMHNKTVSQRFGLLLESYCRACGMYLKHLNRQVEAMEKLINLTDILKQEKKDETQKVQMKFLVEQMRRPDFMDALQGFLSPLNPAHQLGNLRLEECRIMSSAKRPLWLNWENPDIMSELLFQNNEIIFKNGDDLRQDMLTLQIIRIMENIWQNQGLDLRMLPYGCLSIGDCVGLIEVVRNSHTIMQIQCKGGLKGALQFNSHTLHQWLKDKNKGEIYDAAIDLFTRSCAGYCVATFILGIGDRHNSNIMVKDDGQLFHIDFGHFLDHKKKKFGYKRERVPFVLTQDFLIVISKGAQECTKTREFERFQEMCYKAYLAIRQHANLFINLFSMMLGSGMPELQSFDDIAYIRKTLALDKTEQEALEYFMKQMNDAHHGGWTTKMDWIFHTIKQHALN
Chain of Phosphatidylinositol 4,5-bisphosphate 3-kinase catalytic subunit beta isoform (P42338 whole entry, canonical isoform): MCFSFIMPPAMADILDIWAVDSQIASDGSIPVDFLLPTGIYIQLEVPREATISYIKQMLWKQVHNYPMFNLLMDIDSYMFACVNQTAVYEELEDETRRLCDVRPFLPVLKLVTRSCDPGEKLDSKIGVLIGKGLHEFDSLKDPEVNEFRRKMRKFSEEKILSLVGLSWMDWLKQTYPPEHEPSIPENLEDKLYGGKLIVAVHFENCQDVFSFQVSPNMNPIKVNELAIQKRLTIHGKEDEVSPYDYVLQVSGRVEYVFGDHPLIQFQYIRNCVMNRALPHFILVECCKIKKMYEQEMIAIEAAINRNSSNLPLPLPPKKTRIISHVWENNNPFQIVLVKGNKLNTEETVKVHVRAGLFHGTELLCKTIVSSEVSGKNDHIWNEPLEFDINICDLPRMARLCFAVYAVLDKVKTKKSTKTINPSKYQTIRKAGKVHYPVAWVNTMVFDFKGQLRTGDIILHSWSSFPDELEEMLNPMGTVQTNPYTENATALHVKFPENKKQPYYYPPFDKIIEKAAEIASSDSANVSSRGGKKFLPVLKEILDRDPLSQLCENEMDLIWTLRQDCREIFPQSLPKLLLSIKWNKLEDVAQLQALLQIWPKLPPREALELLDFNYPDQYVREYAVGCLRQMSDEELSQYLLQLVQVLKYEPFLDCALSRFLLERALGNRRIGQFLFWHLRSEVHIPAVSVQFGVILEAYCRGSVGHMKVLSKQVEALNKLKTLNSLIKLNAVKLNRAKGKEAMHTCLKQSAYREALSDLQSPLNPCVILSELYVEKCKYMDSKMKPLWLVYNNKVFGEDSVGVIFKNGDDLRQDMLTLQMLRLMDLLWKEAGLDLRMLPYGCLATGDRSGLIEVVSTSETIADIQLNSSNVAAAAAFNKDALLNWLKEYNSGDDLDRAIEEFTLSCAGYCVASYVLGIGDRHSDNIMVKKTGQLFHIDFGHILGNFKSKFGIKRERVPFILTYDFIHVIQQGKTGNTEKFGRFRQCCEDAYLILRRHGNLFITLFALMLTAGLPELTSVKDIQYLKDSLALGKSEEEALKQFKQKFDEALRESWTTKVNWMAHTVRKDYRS

Turning to `C[C@H](Nc1ncnc2[nH]cnc12)C1=Nc2cccc(Cl)c2S(=O)(=O)N1c1ccccc1`, the Ratio IC50 in the series filed under Homo sapiens [1] came out at 791; in the series listed under Homo sapiens [14], 167; in the series listed under Homo sapiens [15], 34. The 50% inhibitory concentration (IC50) (in general, the concentration at which inhibition is half-maximal) in series [2] stood at 766 nM; in [7], 4.6 nM; in [8], 156 nM; in [11], 3640 nM. The AUC(0-t) – broadly, the area under the concentration-time curve up to a stated or last time point – in [3] came to 1400 ng·h/mL; in [6], 2010 ng·h/mL. Further, the Cmax (in general, the peak of the concentration-time curve) in series [4] amounted to 643 ng/mL. Besides, the bioavailability (commonly dose-corrected exposure relative to a reference, in per cent) in series [5] is 29.2%. In addition, the Vd in series [9] amounted to 0.853 L/kg. For the same compound, in [10], the clearance (usually the rate of elimination divided by the concentration) turned out to be 25.8 mL/min/kg. Moreover, the GI50 (in general, the concentration that inhibits growth by half) in the series with SU-DHL-6 amounted to 33.2 nM. Also, the figures for the half-life in series [12] and in series [13] were 31.1 min and 72 min, respectively.
For the compound `CC(Nc1ncnc2[nH]cnc12)C1=Nc2ccccc2S(=O)(=O)N1c1ccccc1` (stereo not drawn), the IC50 in series [7] was 344 nM.
Consider `CCC(Nc1ncnc(N)c1C#N)C1=Nc2cccc(Cl)c2S(=O)(=O)N1c1ccccc1` (stereo not drawn), for which, in series [7], the IC50 was determined as 12 nM. The compound also registered a 50% growth inhibitory concentration (GI50) in the series with SU-DHL-6 of 1680 nM.
Consider `CC(Nc1nc(F)nc2[nH]cnc12)C1=Nc2ccccc2S(=O)(=O)N1c1ccccc1` (stereo not drawn), for which the IC50 in [7] was determined as 92 nM. For the same compound, in the series on SU-DHL-6, it took 4690 nM to inhibit growth by half (GI50).
Turning to `CC(Nc1ncnc2[nH]cnc12)C1=Nc2ccccc2S(=O)(=O)N1c1cccnc1` (stereo not drawn), the IC50 in series [7] was 921 nM.
In the case of `CC(C1=Nc2ccccc2S(=O)(=O)N1c1ccccc1)n1cnc2c(N)ncnc21` (stereo not drawn), in series [7], the IC50 worked out at 68 nM. Also, halving of growth in the series with SU-DHL-6 (GI50) required 23100 nM.
Take `CC(Nc1ncnc2[nH]cnc12)C1=Nc2ccccc2S(=O)(=O)N1c1ccc(F)cc1` (stereo not drawn): the IC50 in [7] was determined as 2000 nM.
In the case of `C[C@@H](Nc1ncnc(N)c1C#N)C1=Nc2cccc(Cl)c2S(=O)(=O)N1c1ccccc1`, the Ratio IC50 in the series filed under Homo sapiens [1] was greater than 714; in the series listed under Homo sapiens [14], 24; in the series filed under Homo sapiens [15] it was 16. Moreover, the IC50 is 169 nM in series [2], 7 nM in series [7], 112 nM in series [8] and greater than 5000 nM in [11]. In the series with SU-DHL-6, this compound showed a GI50 of 70.3 nM.
For `CCC(C1=Nc2ccccc2S(=O)(=O)N1c1ccc(OC(F)(F)F)cc1)n1cnc2c(N)ncnc21` (stereo not drawn), the IC50 in series [7] was greater than 3000 nM.
In the case of `CC(C1=Nc2cccc(F)c2S(=O)(=O)N1c1ccccc1)n1cnc2c(N)ncnc21` (stereo not drawn), the 50% inhibitory concentration (IC50) in series [7] amounted to 54 nM. Moreover, growth in the series on SU-DHL-6 was halved (GI50) at 7200 nM.
The matching figures for `CC(Nc1ncnc(N)c1C#N)C1=Nc2cccc(F)c2S(=O)(=O)N1c1ccccc1` (stereo not drawn): 35 nM and 1220 nM.
Consider `CCC(Nc1ncnc2[nH]cnc12)C1=Nc2cccc(Cl)c2S(=O)(=O)N1c1ccccc1` (stereo not drawn), for which the IC50 in series [7] turned out to be 81 nM. This compound had a GI50 in the series with SU-DHL-6 of 2190 nM.
With `CC(Nc1nc(Cl)nc2[nH]cnc12)C1=Nc2ccccc2S(=O)(=O)N1c1ccccc1` (stereo not drawn), the IC50 in series [7] was found to be 1200 nM.
As to `C[C@@H](Nc1ncnc2[nH]cnc12)C1=Nc2cccc(Cl)c2S(=O)(=O)N1c1ccccc1`, the Ratio IC50 in the series filed under Homo sapiens [1] was greater than 81; in the series filed under Homo sapiens [14], 64; in the series filed under Homo sapiens [15] it was 31. Moreover, the IC50 in series [2] was 3990 nM; in series [7], 62 nM; in series [8] it was 1910 nM; in series [11], greater than 5000 nM. This compound showed a GI50 in the series with SU-DHL-6 of 190 nM.
Regarding `C[C@H](Nc1ncnc(N)c1C#N)C1=Nc2cccc(Cl)c2S(=O)(=O)N1c1ccccc1`, the Ratio IC50 in the series filed under Homo sapiens [1] is greater than 3110; in the series listed under Homo sapiens [14] it was greater than 172; in the series listed under Homo sapiens [15] it was greater than 313. Also, the IC50 was 55 nM in series [2], less than 0.32 nM in series [7], 100 nM in series [8] and 996 nM in series [11]. The same compound returned a GI50 in the series on SU-DHL-6 of 15.9 nM.
In the series with SU-DHL-6, `CC(=O)O[C@H]1C(=O)[C@@]2(C)[C@H]([C@H](OC(=O)c3ccccc3)[C@]3(O)C[C@H](OC(=O)[C@H](O)[C@@H](NC(=O)c4ccccc4)c4ccccc4)C(C)=C1C3(C)C)[C@]1(OC(C)=O)CO[C@@H]1C[C@@H]2O` [PACLITAXEL] returned a GI50 of 1.9 nM.
With `CC(Nc1ncnc2[nH]cnc12)C1=Nc2cccc(Cl)c2S(=O)(=O)N1c1ccccc1` (stereo not drawn), the IC50 in [7] stood at 9.8 nM. This compound also had a GI50 in the series on SU-DHL-6 of 770 nM.
For `CCC(Nc1ncnc2[nH]cnc12)C1=Nc2ccccc2S(=O)(=O)N1c1ccc(OC(F)(F)F)cc1` (stereo not drawn), the IC50 in series [7] is greater than 3000 nM.
Consider `CC(C1=Nc2ccccc2S(=O)(=O)N1c1ccc(F)cc1)n1cnc2c(N)ncnc21` (stereo not drawn), for which, in series [7], the IC50 amounted to 628 nM.
Regarding `CC(Nc1ncnc(N)c1C#N)C1=Nc2ccccc2S(=O)(=O)N1c1ccccc1` (stereo not drawn), the half-inhibitory concentration (IC50) in series [7] was 15 nM. The compound further yielded a 50% growth inhibitory concentration (GI50) in the series on SU-DHL-6 of 3500 nM.
Regarding `CCC(Nc1ncnc2[nH]cnc12)C1=Nc2ccccc2S(=O)(=O)N1c1ccc(OC)c(OC)c1` (stereo not drawn), in series [7], the IC50 is greater than 3000 nM.
As for `CCC(Nc1nc(F)nc2[nH]cnc12)C1=Nc2cccc(F)c2S(=O)(=O)N1c1ccccc1` (stereo not drawn), in [7], the IC50 amounted to 383 nM.
Take `CC(C1=Nc2ccccc2S(=O)(=O)N1c1cccnc1)n1cnc2c(N)ncnc21` (stereo not drawn): the IC50 in series [7] was determined as 623 nM.
In the case of `CC(Nc1ncnc2[nH]cnc12)C1=Nc2ccccc2S(=O)(=O)N1c1cccc(C(F)(F)F)c1` (stereo not drawn), the IC50 in series [7] is greater than 3000 nM.
On the same count and under the same terms, then `CCC(Nc1ncnc2[nH]cnc12)C1=Nc2cccc(F)c2S(=O)(=O)N1c1ccccc1` (stereo not drawn), with greater than 3000 nM.
As to `CC(Nc1ncnc(N)c1C#N)C1=Nc2cccc(Cl)c2S(=O)(=O)N1c1ccccc1` (stereo not drawn), the concentration for half-maximal inhibition (IC50) in series [7] amounted to 3.2 nM. Further, the GI50 in the series with SU-DHL-6 came to 187 nM.
Regarding `CCC(C1=Nc2ccccc2S(=O)(=O)N1c1ccc(F)cc1)n1cnc2c(N)ncnc21` (stereo not drawn), the IC50 in series [7] was greater than 3000 nM.
`CCC(Nc1ncnc(N)c1C#N)C1=Nc2cccc(F)c2S(=O)(=O)N1c1ccccc1` (stereo not drawn): the IC50 in series [7] is 141 nM. In addition, the GI50 with SU-DHL-6 amounted to 10500 nM.
With `CCC(Nc1ncnc2[nH]cnc12)C1=Nc2ccccc2S(=O)(=O)N1c1cccc(C(F)(F)F)c1` (stereo not drawn), the IC50 in series [7] is greater than 3000 nM.
In the case of `CC[C@H](Nc1ncnc2[nH]cnc12)c1nc2cccc(F)c2c(=O)n1-c1ccccc1` [IDELALISIB], the AUC(0-t) was 1400 ng·h/mL in series [3] and 3190 ng·h/mL in [6]. Besides, in series [4], the Cmax turned out to be 2320 ng/mL. Also, the bioavailability in series [5] was 45.8%. The Vd in series [9] turned out to be 0.884 L/kg. This compound also returned a GI50 with SU-DHL-6 of 124 nM. Further, the half-life (commonly the time in which the quantity being followed falls by half) in [12] was 31.1 min; in series [13], 61.8 min.
